Laboratory results: ChEMBL document CHEMBL1132422, “Synthesis and evaluation of 2-amino-9-(1, 3-dihydroxy-2-propoxymethyl)- 6-fluoropurine mono- and diesters as potential prodrugs of ganciclovir” (J Med Chem, 1999)
≈ marks a conversion by molar mass, not a printed value.

Tests used:
Human betaherpesvirus 5 = assay: In vitro antiviral (HCMV-AD169) activity of the compound (Concentration required to reduce 50% of the plaques) determined by plaque reduction assay.; type: functional, cell-based; conditions: Human betaherpesvirus 5, AD169, HEL 299
Summary of the method: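 Confluent cells infected with about 50 PFU HCMV AD-169 per well, 1 h adsorption at 37 °C, 5% CO2. Inoculum replaced with EMEM containing 2% FBS, 1% methyl cellulose and compound at various concentrations. After 10 days, plaques fixed in methanol, stained with crystal violet and counted. EC50 from probit dose-response; quadruplicate, repeated twice.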

HEL 299 = assay: In vitro cytotoxicity of the compound (Concentration required to reduce OD value by 50%) in human embryonic lung fibroblast(HEL 299) cells determined by MTT assay.; type: functional
Summary of the method: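 HEL 299 cells seeded at 1 × 10^4 cells/well in EMEM and grown 24 h, then exposed to compound at various concentrations for 4 days at 37 °C, 5% CO2. MTT added for 4 h, formazan dissolved in DMSO, OD read at 540 nm. CC50 from probit dose-response; quadruplicate, repeated twice.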

[1] = Compound was tested for solubility in water at 25 degree C; type: ADME; conditions: read-out: S
Summary of the method: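 Saturated aqueous solution of compound; UV absorbance at 245 nm compared against a standard curve to give solubility.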

[2] = Compound was tested for its half life period at pH 8.0 using Sodium phosphate buffer; type: ADME
Summary of the method: (§1)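 Compound incubated in buffer (HCl/NaCl at pH 1.2; sodium phosphate at pH 6.0, 7.4, 8.0), sampled and analysed by C18 reversed-phase HPLC. Gradient: 10 min 100% 0.1% phosphoric acid, 25 min linear to 45% of 80% MeCN/0.1% phosphoric acid, then 4 min isocratic, at 1 mL/min. UV detection at 245 nm. Half-life derived from remaining parent compound.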

Rattus norvegicus = assay: Total amount of Ganciclovir recovered in the urine over a 48 hr period after an oral dose of 0.1 mmol/kg to male SD rat; type: functional
Summary of the method: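 Single oral dose of 0.1 mmol/kg given to two male Sprague-Dawley rats (200-250 g). Urine collected for 48 h in metabolic cages, and total ganciclovir measured by C18 reversed-phase HPLC.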

[3] = Compound was tested for its half life period at pH 6.0 using Sodium phosphate buffer; type: ADME; summary of the method: as §1
[4] = Compound was tested for its half life period at pH 7.4 using Sodium phosphate buffer; type: ADME; summary of the method: as §1
[5] = Compound was tested for its half life period at pH 1.2 using HCl/NaCl buffer; type: ADME; summary of the method: as §1

EC50 (Human betaherpesvirus 5) [µM]	solubility [1] [mg/mL]	half-life [2] [h]	half-life [3] [days]	half-life [4] [h]	half-life [5] [h]	Compound	CC50 (HEL 299) [µM]	Ganciclovir recovered in urine over 48 h (% of dose) (Rattus norvegicus) [%]	Dose (Rattus norvegicus) [%]
> 100	4.2 (≈ 12.3 mM)	72	30	192	1.03	CC(=O)OCC(COC(C)=O)OCn1cnc2c(F)nc(N)nc21	> 100	41	–
> 100	0.6 (≈ 1.51 mM)	96	39	264	1.08	CCCC(=O)OCC(COC(=O)CCC)OCn1cnc2c(F)nc(N)nc21	> 100	35	–
> 100	0.7 (≈ 1.9 mM)	48	35	168	1.38	CCC(=O)OCC(COC(=O)CC)OCn1cnc2c(F)nc(N)nc21	> 100	35	–
> 100	19 (≈ 60.6 mM)	168	37	408	1	CCC(=O)OCC(CO)OCn1cnc2c(F)nc(N)nc21 (configuration not stated)	> 100	–	39

More lines, now with the values behind:

Compound	EC50 (Human betaherpesvirus 5) [µM]	solubility [1] [mg/mL]	half-life [2] [h]	half-life [3] [days]	half-life [4] [h]	half-life [5] [h]	CC50 (HEL 299) [µM]	Ganciclovir recovered in urine over 48 h (% of dose) (Rattus norvegicus) [%]	Dose (Rattus norvegicus) [%]
CC(C)C(=O)OCC(COC(=O)C(C)C)OCn1cnc2c(F)nc(N)nc21	> 100	0.4 (≈ 1.01 mM)	120	29	168	1.23	> 100	42	–
CCCC(=O)OCC(CO)OCn1cnc2c(F)nc(N)nc21 (configuration not stated)	> 100	19.4 (≈ 59.3 mM)	288	51	504	1.15	> 100	41	–
CC(=O)OCC(CO)OCn1cnc2c(F)nc(N)nc21 (configuration not stated)	> 100	44.4 (≈ 148 mM)	168	56	336	1.02	> 100	29	–
Nc1nc(F)c2ncn(COC(CO)CO)c2n1	> 100	11.3 (≈ 43.9 mM)	720	107	1660	1.03	> 100	8	–
CC(C)C(=O)OCC(CO)OCn1cnc2c(F)nc(N)nc21 (configuration not stated)	> 100	5.7 (≈ 17.4 mM)	336	56	768	1.08	> 100	45	–
Nc1nc2c(ncn2COC(CO)CO)c(=O)[nH]1 [GANCICLOVIR]	0.63	4.3 (≈ 16.8 mM)	–	–	–	–	> 100	3	–
CC(C)OCC(COC(C)C)OCn1cnc2cnc(N)nc21 [ROCICLOVIR]	–	–	–	–	–	–	–	14	–
